Screens from PubChem BioAssay.
The list is not random: actives were taken first. Their share in the collection is about 1.8%.
Fam108B inh – Fam108B inhibition, counter-screen for RBBP9 inhibitors; recombinant Fam108B, FP-Rh probe fluorescence polarization; inhibition, % at 9.51 µM; hit rate 0.33% among 300,000; AID 1947;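 active = inhibition above the screen mean inhibition plus 3 SD, computed separately per campaign, cut at about 18% in these data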;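 note: inhibitors lower polarization as less probe binds the enzyme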
ABHD4 inh – inhibits mouse alpha/beta hydrolase domain 4 | Q8VD66 | inhibition, % at 8.92 µM | hit rate 0.54% among 370,000 | AID 720543 | purified mABHD4, FP-Rh probe fluorescence polarization;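 active = inhibition exceeding the mean over every tested compound plus 3 SD, cut at about 30% in these data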;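 note: 0% = plate median of compound wells and 100% = S159A mutant with DMSO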
Target sequence (Q8VD66 whole entry, looked up, the tested form may be a part): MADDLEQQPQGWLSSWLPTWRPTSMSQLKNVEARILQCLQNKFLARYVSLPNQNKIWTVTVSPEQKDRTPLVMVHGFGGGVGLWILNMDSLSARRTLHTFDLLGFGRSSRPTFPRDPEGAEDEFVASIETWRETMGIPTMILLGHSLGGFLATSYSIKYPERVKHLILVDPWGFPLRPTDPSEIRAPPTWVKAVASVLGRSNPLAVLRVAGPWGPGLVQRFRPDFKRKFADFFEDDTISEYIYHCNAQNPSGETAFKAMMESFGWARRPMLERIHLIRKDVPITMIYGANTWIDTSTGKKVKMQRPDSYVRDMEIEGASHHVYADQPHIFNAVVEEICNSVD
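Assay system: wild-type mouse ABHD4 protein; compound: single nominal dose of 8.92 µM, 0.89% DMSO final; schedule: 45 min + 60 min at 25 °C; measured by: FP readout, ex 525 nm / em 598 nm; evaluation: % inhibition of FP-Rh probe binding versus controls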
PME-1 primary – blocks human protein phosphatase methylesterase 1; Q9Y570; recombinant PME-1, FP-Rh probe fluorescence polarization; inhibition, % at 5.9 µM; hit rate 0.53% among 320,000; AID 2130;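 active = inhibition above the campaign mean of all compounds plus 3 SD, cut at about 26% in these data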;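 note: competitive labeling of PME-1 active site by serine hydrolase directed probe; 0% = PME-1 with DMSO and 100% = wells lacking PME-1 enzyme; inhibitors block probe labeling so polarization falls and inhibition rises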
TCR-CD3 inh – human TCR-CD3 binding inhibition. AID 651800. TAMRA-labeled TCR probe fluorescence, biochemical. inhibition, % at 9.4 µM. hit rate 0.37% among 360,000; in the data active = inhibition above about 19%;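 note: recombinant mutant TCR 2C K166C tagged with TAMRA read by polarization; 0% = receptor in buffer alone and 100% = receptor with positive control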
SIAE inh – blocks human sialic acid acetylesterase; Q9HAT2; SIAE FP-Rh probe binding, fluorescence polarization; inhibition, % at 9.66 µM; hit rate 0.69% among 370,000;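 active = inhibition above a cutoff: mean of compounds within the control limits plus 3 SD of those, cut at about 17% in these data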;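 note: 0% = plate median of compound wells and 100% = probe without SIAE protein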
HTRA1 inhibitor – blocks human HTRA1 serine peptidase. AID 504803. hit rate 0.5% among 340,000. inhibition, % at 5.96 µM. Q92743. recombinant HTRA1, FP-rhodamine activity-based probe, fluorescence polarization; in the data active = inhibition above about 36%;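 note: 0% = enzyme with DMSO and 100% = wells lacking enzyme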
ABHD4 confirm – ABHD4 (mouse) inhibition, FP confirmation | shares compounds with ABHD4 inh | inhibition, % at 8.92 µM | hit rate 55% among 1,800 | purified mABHD4, FP-Rh probe fluorescence polarization;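 active = mean inhibition across replicates above the hit cutoff set in the primary screen, cut at about 30% in these data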;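 note: 0% = wild-type ABHD4 with DMSO and 100% = catalytically dead S159A mutant with DMSO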
The depositor's hits bear a star; / = no result given.

SMILES	Fam108B inh	ABHD4 inh	PME-1 primary	TCR-CD3 inh	SIAE inh	HTRA1 inhibitor	ABHD4 confirm
Cc1ccc(-c2csc(NS(=O)(=O)c3cccc(F)c3)n2)o1	/	30.2*	/	5.6	-11.6	14.5	25.9
CC(C)(C)OC(=O)N1CCC(N[C@@H](Cc2ccccc2)C(=O)NCCc2c[nH]c3ccccc23)(C(=O)NC2CCCCC2)CC1	/	-1.9	/	/	3.1	/	/
COC(=O)C1CN(Cc2cn(Cc3ccc(F)cc3)nn2)CCS(=O)(=O)N1Cc1ccc(OC)cc1 (configuration not stated)	/	3.4	/	/	0.5	/	/
CC(=O)Nc1ccc(C=NNc2ccc(S(=O)(=O)Nc3ccccc3C(=O)O)cc2[N+](=O)[O-])cc1	/	54.9*	/	-4.8	-2.7	35.0	76.9*
Cc1ccc(CN2CCN(/N=C/c3ccc(O)c(O)c3)CC2)cc1	1.5	30.9*	4.9	6.2	10.4	32.1	54.0*
Cc1ccccc1NC(=O)N(C)[C@H]1C[C@H]2c3[nH]c4c(-c5ccccc5)cccc4c3CCN2C[C@H]1[C@H](C)O	/	14.9	/	/	-0.2	/	/
Cc1nc(SCC(=O)Nc2c(C)n(C)n(-c3ccccc3)c2=O)c(C#N)c(C)c1C	/	1.9	-0.8	0.7	1.9	1.4	/
CCCC(=O)NC(c1ccc(N(C)C)cc1)c1c(O)ccc2ccccc12 (configuration not stated)	0.5	6.9	9.3	1.7	14.2	1.7	/
CC(=O)Nc1ccc(OCC(C)CN2CCC(C(O)(c3ccccc3)c3ccccc3)CC2)cc1 (configuration not stated)	/	-3.6	/	/	3.2	/	/
COCCCNC(=S)NNC(=O)c1ccccn1	2.4	39.2*	-0.2	-0.5	2.8	1.6	43.8*
CC(=O)Nc1cc(NC(C)=O)cc(C(=O)OCC(=O)c2ccc3c(c2)NC(=O)CO3)c1	0.0	45.9*	-2.2	-1.8	-3.6	-3.1	7.5
CC(C)N1CC2(CC(c3ccccc3C(F)(F)F)=NO2)CN1C(=O)c1ccco1 (configuration not stated)	/	30.7*	/	9.5	-1.9	4.6	21.3
CCN(CC(=O)Nc1ccc2c(c1)OCCO2)CC(=O)Nc1ccccc1C(F)(F)F	/	31.6*	/	-1.8	5.0	3.4	7.0
C=CCN(Cc1ccc2c(c1)OCO2)C(C#CCCCC)C(C)C (configuration not stated)	/	2.8	/	/	1.9	/	/
Cc1ccc(-n2c(Cc3cccs3)nnc2SCc2ccc(C#N)cc2)cc1	/	-2.6	/	/	4.9	/	/
Nc1nc(N)c(N=O)c(Nc2ccc(Cl)c(Cl)c2)n1	/	30.8*	/	-2.8	8.4	/	33.0*
COc1ccc(Cl)cc1NS(=O)(=O)c1ccc2c(c1)NC(=O)CCS2	-4.2	31.7*	15.9	-1.7	-2.2	4.6	26.1
CCOC(=O)Cn1cc(CN2C(C(=O)OC)CN(C3CCCC3)CCS2(=O)=O)nn1 (configuration not stated)	/	-5.0	/	/	7.0	/	/
O=C(O)/C=C\C(=O)Nc1ccccc1C(=O)N1CCN(c2ccc(Cl)cc2)CC1	-2.4	-4.2	-0.5	-3.8	-1.4	2.7	/
Cc1ccc2c(c1)Sc1c(ccc3ccccc13)N2	9.9	29.7*	9.9	-2.5	5.5	14.5	38.0*
Cc1csc(=O)n1CC(=O)OCc1nnc(-c2ccccc2)o1	0.7	-0.2	2.5	-8.3	0.7	-0.2	/
CCOC(=O)/C=C/C(=O)OCc1csc(CC(=O)Nc2ccccc2C)n1	-6.0	29.9*	-11.0	3.2	-1.7	-7.0	39.9*
COc1cc(CNc2ccc3[nH]c(=O)[nH]c3c2)cc(Cl)c1OCC(=O)NC(C)(C)C	-1.8	40.0*	4.6	5.8	4.7	12.9	35.7*
O=C(C=Cc1ccccc1)c1cc(Br)ccc1O	/	-6.7	/	-4.0	-3.6	-16.4	/
O=C(O)c1ccccc1Nc1cccc(OCc2ccc3ccccc3n2)c1	4.9	36.3*	29.8*	3.9	11.3	-3.3	33.3*
SMILES	Fam108B inh	ABHD4 inh	PME-1 primary	TCR-CD3 inh	SIAE inh	HTRA1 inhibitor	ABHD4 confirm
CCC(=O)NC1=C(Cl)C(=O)C(NC(=O)CC)=C(Cl)C1=O	/	34.5*	/	-3.1	6.9	6.7	39.9*
N#C/C(=C\c1cc(Cl)c(OCc2ccc(Cl)cc2)c(Cl)c1)C(N)=O	-3.7	/	-4.4	/	/	/	/
Nc1cc(N)cc(C(=O)c2ccccc2)c1	/	44.5*	/	-2.4	6.7	/	11.9
COc1ccc(C(=O)Oc2ccc3ccc(=O)oc3c2)cc1	5.2	0.2	-1.6	7.2	-9.5	2.4	/
CCCCCCCCN1CCS(=O)(=O)N(Cc2ccc(OC)cc2)C(C(=O)OC)C1 (configuration not stated)	/	-4.5	/	/	2.9	/	/
C1=CC2c3ccccc3NC(c3ccncc3)C2C1 (configuration not stated)	13.0	50.1*	10.7	-4.0	10.3	32.6	63.6*
Clc1cccc(-c2ccc(-c3nc4ccccn4c3NCc3ccccc3)cc2)c1	/	37.2*	/	0.5	10.0	-12.9	33.3*
O=C(O)c1ccc(N/N=C/c2ccc(-c3ccc(Br)cc3)o2)cc1	13.2	42.5*	32.9*	3.8	2.8	16.3	84.1*
COc1ccc(CCNC(=O)c2ccccc2NS(=O)(=O)c2cc(C(=O)O)ccc2OC)cc1	0.1	33.3*	-8.3	-5.3	-13.7	-4.3	23.8
O=C(Nc1nc2ccccc2s1)c1cc(-c2ccco2)nc2ccccc12	-21.3	-8.9	-17.5	4.4	-9.7	-41.6	/
CCCCN(C)c1c(C)nc2ccc(C(=O)Nc3cc(-c4ccccc4)ccc3OC)cn12	/	39.9*	/	7.9	3.8	/	56.4*
Cc1csc(=O)n1CC(=O)OCc1nnc(-c2ccc(Cl)cc2)o1	1.7	36.2*	-5.5	-2.9	1.4	6.7	4.7
COC[C@H]1CCCN1c1ccc2c(c1)O[C@H]1CCN(C1)S2(=O)=O	/	-3.9	/	/	0.8	/	/
COc1ccc(F)cc1-c1cc(C(C)=O)c2n(c1=O)CCC2	/	-1.1	/	/	9.0	/	/
COc1ccc(C[N+]2=C(N)NC3=C4CCCCC4n4c(=O)n(-c5ccccc5)c(=O)n4C3C2)c(OC)c1 (configuration not stated)	/	20.1	/	/	0.2	/	/
COc1cc(/C=N/NC(=O)c2cccc(NC(=O)c3ccccc3C)c2)ccc1O	2.0	7.2	2.0	-2.0	7.3	-8.6	/
COc1ccc(CCC[C@H](CCC(=O)N(c2ccccc2)c2ccccc2)CCc2ccccc2)cc1	/	-9.3	/	/	7.2	/	/
